Laboratory results as given in ChEMBL document CHEMBL5335797, “Design, Synthesis, and Evaluation of New 1H-Benzo[d]imidazole Based PqsR Inhibitors as Adjuvant Therapy for Pseudomonas aeruginosa Infections” (J Med Chem, 2024).
The source made the active and inactive calls. No cut-off for these calls is given here.

Legend:
[1] = Inhibition of Pseudomonas aeruginosa pqsA-lux complex expressed in Pseudomonas aeruginosa PAO1-L by bioluminescent reporter assay
How it was run: (§1)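 Reporter strains PAO1-L and PA14 carrying chromosomal mCTX::PpqsA-lux, grown in LB at 37 °C. Inhibition read as reduced luminescence. Single-point screen at 10 μM from 10 mM DMSO stock; dose–response curves in both strains; mean ± SD, n = 2.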

[2] = Inhibition of Pseudomonas aeruginosa pqsA-lux complex expressed in Pseudomonas aeruginosa PA14 by bioluminescent reporter assay; how it was run: as §1
Pseudomonas aeruginosa [3] = assay: Inhibition of biofilm formation in Pseudomonas aeruginosa PAO1-L at 10 uM incubated for 6 to 24 hrs by SYTO9/PI staining based confocal laser scanning microscopy; format: functional, organism-based; conditions: time 6-24 hrs
How it was run: (§2)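 PAO1-L biofilms grown on glass coverslips in a rolling bioreactor (20 rpm) in FAB 10 mM glucose, inoculated at OD600 0.01, 30 °C for 24 h with 10 μM compound from the start. Then PBS wash and 6 or 24 h in fresh medium with 60 μg/mL ciprofloxacin, 20 μM compound, or both. LIVE/DEAD BacLight staining, CLSM; live/dead ratios against untreated.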

[4] = molecular target: T1, Transcriptional regulator MvfR (Pseudomonas aeruginosa PA14) (UniProt A0A072ZLE6); assay: Antagonist activity at PqsR in wild-type Pseudomonas aeruginosa PAO1-L assessed as reduction in HQNO level at 0.2 uM by LCMS/MS analysis relative to control; parameters: scale not given: the % may be the effect or the level left
T1 sequence (whole entry): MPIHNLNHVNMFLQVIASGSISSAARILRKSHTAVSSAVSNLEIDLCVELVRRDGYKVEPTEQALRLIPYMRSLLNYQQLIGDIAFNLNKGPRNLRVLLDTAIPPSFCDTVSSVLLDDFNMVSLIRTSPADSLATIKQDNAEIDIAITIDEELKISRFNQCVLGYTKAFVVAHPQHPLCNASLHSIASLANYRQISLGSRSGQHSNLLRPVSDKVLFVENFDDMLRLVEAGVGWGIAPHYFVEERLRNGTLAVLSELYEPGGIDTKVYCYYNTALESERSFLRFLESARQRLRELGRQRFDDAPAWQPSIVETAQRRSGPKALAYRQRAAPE

[5] = molecular target: T1, Transcriptional regulator MvfR (Pseudomonas aeruginosa PA14); assay: Antagonist activity at PqsR in Pseudomonas aeruginosa IPCD48 clinical isolate assessed as reduction in HHQ level at 0.2 uM by LCMS/MS analysis; conditions: filed as antagonist
[6] = molecular target: T1, Transcriptional regulator MvfR (Pseudomonas aeruginosa PA14); assay: Antagonist activity at PqsR in Pseudomonas aeruginosa IPCD1331 clinical isolate assessed as reduction in HQNO level at 0.2 uM by LCMS/MS analysis relative to control; parameters: scale not given: the % may be the effect or the level left
[7] = molecular target: T1, Transcriptional regulator MvfR (Pseudomonas aeruginosa PA14); assay: Antagonist activity at PqsR in Pseudomonas aeruginosa LESB58 clinical isolate assessed as reduction in HQNO level at 0.2 uM by LCMS/MS analysis relative to control; parameters: scale not given: the % may be the effect or the level left
[8] = molecular target: T1, Transcriptional regulator MvfR (Pseudomonas aeruginosa PA14); assay: Antagonist activity at PqsR in Pseudomonas aeruginosa LESB58 clinical isolate assessed as reduction in AQ level at 0.2 uM by LCMS/MS analysis; conditions: filed as antagonist
Pseudomonas aeruginosa [9] = assay: Potentiation of Ciprofloxacin-induced antibiofilm activity in Pseudomonas aeruginosa PAO1-L at 10 uM incubated for 6 to 24 hrs by SYTO9/PI staining based confocal laser scanning microscopy; format: functional, organism-based; conditions: time 6-24 hrs; how it was run: as §2
[10] = molecular target: T1, Transcriptional regulator MvfR (Pseudomonas aeruginosa PA14); assay: Antagonist activity at PqsR in wild-type Pseudomonas aeruginosa PA14 assessed as reduction in PQS level at 0.2 uM by LCMS/MS analysis; conditions: filed as antagonist
[11] = molecular target: T1, Transcriptional regulator MvfR (Pseudomonas aeruginosa PA14); assay: Antagonist activity at PqsR in Pseudomonas aeruginosa IPCD48 clinical isolate assessed as inhibition of pyocyanin level at 200 nM incubated for 16 hrs by absorbance based assay; conditions: filed as antagonist
[12] = molecular target: T1, Transcriptional regulator MvfR (Pseudomonas aeruginosa PA14); assay: Antagonist activity at PqsR in Pseudomonas aeruginosa IPCD48 clinical isolate assessed as reduction in PQS level at 0.2 uM by LCMS/MS analysis; conditions: filed as antagonist
[13] = molecular target: T1, Transcriptional regulator MvfR (Pseudomonas aeruginosa PA14); assay: Antagonist activity at PqsR in wild-type Pseudomonas aeruginosa PAO1-L assessed as reduction in HHQ level at 0.2 uM by LCMS/MS analysis; conditions: filed as antagonist
[14] = molecular target: T1, Transcriptional regulator MvfR (Pseudomonas aeruginosa PA14); assay: Antagonist activity at PqsR in Pseudomonas aeruginosa IPCD1350 clinical isolate assessed as reduction in HQNO level at 0.2 uM by LCMS/MS analysis relative to control; parameters: scale not given: the % may be the effect or the level left
[15] = molecular target: T1, Transcriptional regulator MvfR (Pseudomonas aeruginosa PA14); assay: Antagonist activity at PqsR in Pseudomonas aeruginosa IPCD1350 clinical isolate assessed as inhibition of pyocyanin level at 200 nM incubated for 16 hrs by absorbance based assay; conditions: filed as antagonist
[16] = molecular target: T1, Transcriptional regulator MvfR (Pseudomonas aeruginosa PA14); assay: Antagonist activity at PqsR in Pseudomonas aeruginosa IPCD1331 clinical isolate assessed as reduction in PQS level at 0.2 uM by LCMS/MS analysis
[17] = molecular target: T1, Transcriptional regulator MvfR (Pseudomonas aeruginosa PA14); assay: Antagonist activity at PqsR in wild-type Pseudomonas aeruginosa PA14 assessed as reduction in HQNO level at 0.2 uM by LCMS/MS analysis relative to control; parameters: scale not given: the % may be the effect or the level left
A549 = assay: Cytotoxicity against human A549 cells assessed as cell viability upto 100 uM incubated for 24 hrs by resazurin reduction assay; format: toxicity, cell-based; conditions: a549, 24 h
How it was run: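 A549 cells in DMEM with 10% FBS and 1% PSN, seeded at 1 × 10^4 cells/well. Compound at 1, 50 and 100 μM in sextuplicate, 24 h at 37 °C and 5% CO2. Vehicle control 1% DMSO; positive control 100 μM K2Cr2O7. Alamar blue added for 4–6 h, fluorescence read at ex 510/em 590 nm, normalized to DMSO.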

[18] = molecular target: T1, Transcriptional regulator MvfR (Pseudomonas aeruginosa PA14); assay: Antagonist activity at PqsR in Pseudomonas aeruginosa IPCD1331 clinical isolate assessed as inhibition of pyocyanin level at 200 nM incubated for 16 hrs by absorbance based assay; conditions: filed as antagonist
[19] = molecular target: T1, Transcriptional regulator MvfR (Pseudomonas aeruginosa PA14); assay: Antagonist activity at PqsR in wild-type Pseudomonas aeruginosa PAO1-L assessed as reduction in PQS level at 0.2 uM by LCMS/MS analysis; conditions: filed as antagonist
[20] = molecular target: T1, Transcriptional regulator MvfR (Pseudomonas aeruginosa PA14); assay: Antagonist activity at PqsR in wild-type Pseudomonas aeruginosa PA14 assessed as reduction in HHQ level at 0.2 uM by LCMS/MS analysis; conditions: filed as antagonist
[21] = molecular target: T1, Transcriptional regulator MvfR (Pseudomonas aeruginosa PA14); assay: Antagonist activity at PqsR in Pseudomonas aeruginosa IPCD1331 clinical isolate assessed as reduction in HHQ level at 0.2 uM by LCMS/MS analysis
[22] = molecular target: T1, Transcriptional regulator MvfR (Pseudomonas aeruginosa PA14); assay: Antagonist activity at PqsR in Pseudomonas aeruginosa IPCD48 clinical isolate assessed as reduction in HQNO level at 0.2 uM by LCMS/MS analysis relative to control; parameters: scale not given: the % may be the effect or the level left
[23] = molecular target: T1, Transcriptional regulator MvfR (Pseudomonas aeruginosa PA14); assay: Antagonist activity at PqsR in Pseudomonas aeruginosa IPCD1451 clinical isolate assessed as reduction in HQNO level at 0.2 uM by LCMS/MS analysis
[24] = molecular target: T1, Transcriptional regulator MvfR (Pseudomonas aeruginosa PA14); assay: Antagonist activity at PqsR in wild-type Pseudomonas aeruginosa PAO1-L assessed as inhibition of pyocyanin level at 200 nM incubated for 16 hrs by absorbance based assay; conditions: filed as antagonist
Pseudomonas aeruginosa [25] = assay: Inhibition of biofilm formation in GFP-labeled Pseudomonas aeruginosa PAO1-L at 1 uM incubated for 16 hrs by PI staining based confocal laser scanning microscopy; format: functional, organism-based
How it was run: (§3)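 GFP-tagged strain (pMMG) grown in RPMI-1640 with 20 mM glucose and 2 μM FeCl3. Seeded at OD600 0.01 on glass coverslips, static 1.5 h at 37 °C. Compound added at 1 μM, then shaken at 60 rpm and 37 °C for 16 h. Tobramycin 100 μg/mL plus propidium iodide 2 μM for a further 2 or 6 h. CLSM, 5 random z-stacks per coverslip.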

[26] = molecular target: T1, Transcriptional regulator MvfR (Pseudomonas aeruginosa PA14); assay: Antagonist activity at PqsR in wild-type Pseudomonas aeruginosa PA14 assessed as inhibition of pyocyanin level at 200 nM incubated for 16 hrs by absorbance based assay; conditions: filed as antagonist
[27] = molecular target: T1, Transcriptional regulator MvfR (Pseudomonas aeruginosa PA14); assay: Antagonist activity at PqsR in Pseudomonas aeruginosa LESB58 clinical isolate assessed as inhibition of pyocyanin level at 200 nM incubated for 16 hrs by absorbance based assay; conditions: filed as antagonist
[28] = molecular target: T1, Transcriptional regulator MvfR (Pseudomonas aeruginosa PA14); assay: Antagonist activity at PqsR in Pseudomonas aeruginosa IPCD1451 clinical isolate assessed as inhibition of pyocyanin level at 200 nM incubated for 16 hrs by absorbance based assay
Pseudomonas aeruginosa [29] = assay: Potentiation of Tobramycin-induced antibiofilm activity in Pseudomonas aeruginosa PAO1-L at 1 uM preincubated for 16 hrs followed by tobramycin addition measured for 2 to 6 hrs by PI staining based confocal laser scanning microscopy; format: functional, organism-based; conditions: time 18-22 hrs; how it was run: as §3
[30] = molecular target: T1, Transcriptional regulator MvfR (Pseudomonas aeruginosa PA14); assay: Antagonist activity at PqsR in wild-type Pseudomonas aeruginosa PAO1-L assessed as inhibition of pyocyanin level at 3 times IC50 incubated for 16 hrs by absorbance based assay relative to control; conditions: filed as antagonist
Pseudomonas aeruginosa [31] = assay: Inhibition of Pseudomonas aeruginosa pqsA-lux complex expressed in Pseudomonas aeruginosa PAO1-L at 10 uM by bioluminescent reporter assay; how it was run: as §1
Pseudomonas aeruginosa [32] = assay: Inhibition of Pseudomonas aeruginosa pqsA-lux complex expressed in Pseudomonas aeruginosa PA14 at 10 uM by bioluminescent reporter assay; how it was run: as §1

## Cn1c(NCC(O)COc2ccc(CC#N)cc2)nc2ccc(C(F)(F)F)cc21 (stereo not given)
[1]; read-out: IC50
  IC50: 1500 nM
[2]
  IC50: Not Active

## CC(C)n1c(NCC(O)COc2ccc(CC#N)cc2)nc2ccc(Cl)cc21 (stereo not given)
Pseudomonas aeruginosa [3]
  inhibition: inactive
[4]
  Activity: 20%
[5]
  Activity: Active
[6]
  Activity: 20%
[7]
  Activity: 20%
[8]
  Activity: Active
Pseudomonas aeruginosa [9]
  Activity: Active
[10]
  Activity: Active
[11]
  inhibition: Active
[12]
  Activity: Active
[13]
  Activity: Active
[14]
  Activity: 20%
[15]
  inhibition: Active
[16]
  Activity: inactive
[17]
  Activity: 20%
A549
  Activity: Non-Toxic
[18]
  inhibition: Active
[19]
  Activity: Active
[20]
  Activity: Active
[21]
  Activity: inactive
[22]
  Activity: 20%
[23]
  Activity: inactive
[24]
  inhibition: Active
Pseudomonas aeruginosa [25]
  inhibition: inactive
[26]
  inhibition: Active
[27]
  inhibition: Active
[28]
  inhibition: inactive
Pseudomonas aeruginosa [29]
  Activity: Active

## CN1CCC(n2c(NCC(O)COc3ccc(CC#N)cc3)nc3ccc(Cl)cc32)CC1 (stereo not given)
[1]
  IC50: Not Active
[2]
  IC50: Not Active

## CC(C)n1c(NCC(N)COc2ccc(CC#N)cc2)nc2ccc(Cl)cc21 (stereo not given)
[2]
  IC50: Not Active

## Cn1c(NCC(O)COc2ccc(CC#N)cc2)nc2ccc(Cl)cc21 (stereo not given)
[30]
  inhibition: > 50%

## CC(C)n1c(NCC(O)COc2ccc(CC#N)c(F)c2)nc2ccc(Cl)cc21 (stereo not given)
[30]
  inhibition: > 50%

## CCn1c(NCC(O)COc2ccc(CC#N)cc2)nc2ccc(Cl)cc21 (stereo not given)
[30]
  inhibition: > 50%

## N#CCc1ccc(OCC(O)CNc2nc3ccc(Cl)cc3n2CCO)cc1 (stereo not given)
[30]
  inhibition: > 50%

## N#CCc1ccc(OCC(O)CNc2nc3ccc(Cl)cc3n2C2CC2)cc1 (stereo not given)
[30]
  inhibition: > 50%

## N#CCc1ccc(OCC(O)CNc2nc3ccc(Cl)cc3o2)cc1 (stereo not given)
Pseudomonas aeruginosa [31]
  inhibition: inactive
Pseudomonas aeruginosa [32]
  inhibition: inactive

## COCCn1c(NCC(O)COc2ccc(CC#N)cc2)nc2ccc(Cl)cc21 (stereo not given)
[30]
  inhibition: > 50%

## N#CCc1ccc(OCC(O)CNc2nc3ccc(Cl)cc3n2C2CCC2)cc1 (stereo not given)
[30]
  inhibition: > 50%

## Cn1c(NCC(O)COc2ccc(CC#N)cc2)nc2cc(Cl)ccc21 (stereo not given)
[1]
  IC50: Not Active
[2]
  IC50: Not Active

## CN(C)CCn1c(NCC(O)COc2ccc(CC#N)cc2)nc2ccc(Cl)cc21 (stereo not given)
[1]
  IC50: Not Active
[2]
  IC50: Not Active

## Cn1c(NCC(O)COc2ccc(CC#N)cc2)nc2cc(Cl)c(Cl)cc21 (stereo not given)
[1]
  IC50: Not Active
[2]
  IC50: Not Active

## N#CCc1ccc(OCC(O)CNc2nc3ccc(Cl)cc3n2CCOCc2ccccc2)cc1 (stereo not given)
[2]
  IC50: Not Active

## N#CCc1ccc(OCC(O)CNc2nc3ccc(Cl)cc3s2)cc1 (stereo not given)
Pseudomonas aeruginosa [31]
  inhibition: inactive
Pseudomonas aeruginosa [32]
  inhibition: inactive

## Cn1c(SCC(O)COc2ccc(CC#N)cc2)nc2ccc(Cl)cc21 (stereo not given)
Pseudomonas aeruginosa [31]
  inhibition: inactive
Pseudomonas aeruginosa [32]
  inhibition: inactive

## CC(C)n1c(NCC(O)COc2ccc(CC#N)cc2F)nc2ccc(Cl)cc21 (stereo not given)
[30]
  inhibition: > 50%
A549
  Activity: Non-Toxic
